According to ChEMBL document CHEMBL1126667, “CCK-B agonist or antagonist activities of structurally hindered and peptidase-resistant Boc-CCK4 derivatives” (J Med Chem, 1993):
Non-standard residues stand in square brackets, D forms with d. Residues, ends and D or L forms follow the SMILES beside them. *: point of attachment. NMe1Nal = CN[C@@H](Cc1cccc2ccccc12)C(=O)O; NMeW = CN[C@@H](Cc1c[nH]c2ccccc12)C(=O)O; 1Nal = N[C@@H](Cc1cccc2ccccc12)C(=O)O; 2Nal = N[C@@H](Cc1ccc2ccccc2c1)C(=O)O; Chg = N[C@H](C(=O)O)C1CCCCC1; Phg = N[C@H](C(=O)O)c1ccccc1; Nle = CCCC[C@H](N)C(=O)O; OtBu = CC(C)(C)O*

Target: T1, Cholecystokinin receptor type A (Cavia porcellus, UniProt Q63931)
T1 sequence (Q63931 whole entry): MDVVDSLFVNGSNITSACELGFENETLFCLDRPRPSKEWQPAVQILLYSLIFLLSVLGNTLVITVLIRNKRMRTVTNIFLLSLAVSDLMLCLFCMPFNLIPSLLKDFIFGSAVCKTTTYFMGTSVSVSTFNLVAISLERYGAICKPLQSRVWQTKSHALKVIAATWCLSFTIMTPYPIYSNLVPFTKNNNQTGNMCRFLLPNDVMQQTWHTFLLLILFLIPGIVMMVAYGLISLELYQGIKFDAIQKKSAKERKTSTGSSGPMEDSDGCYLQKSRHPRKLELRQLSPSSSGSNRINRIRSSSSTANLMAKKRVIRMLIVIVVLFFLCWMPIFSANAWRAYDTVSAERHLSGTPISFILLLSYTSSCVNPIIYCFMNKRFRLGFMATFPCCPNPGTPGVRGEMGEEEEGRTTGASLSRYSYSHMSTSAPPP
Assay: Affinity of compound on binding of [3H]pCCK-8 to the cholecystokinin type A receptor in guinea pig pancreatic membrane
Format: cell membranes
Method in brief: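 Competition binding on guinea pig pancreatic membranes (0.2 mg protein/mL) using [3H]pCCK8 at 0.2 nM. Nonspecific binding defined with 1 μM CCK8. Reaction stopped by filtration over BSA-precoated GF/B filters and counted. KI derived by Cheng-Prusoff.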

Compared with `CN(C(=O)[C@H](Cc1ccccc1)NC(=O)[C@H](CC(=O)O)NC(=O)[C@@H](N)Cc1ccccc1)[C@@H](Cc1c[nH]c2ccccc12)C(=O)OC(C)(C)C`, `CN(C(=O)[C@H](Cc1ccccc1)NC(=O)[C@H](CC(=O)O)NC(=O)[C@@H](N)Cc1ccccc1)[C@H](Cc1c[nH]c2ccccc12)C(=O)OC(C)(C)C` is 2.5-fold higher in Ki: 3.2 µM for the first, 8 µM for the second.

`CN(C(=O)[C@@H](NC(=O)[C@H](CC(=O)O)NC(=O)[C@@H](N)Cc1cccc2ccccc12)C1CCCCC1)[C@@H](Cc1c[nH]c2ccccc12)C(=O)OC(C)(C)C` (H-[1Nal]D[Chg][NMeW]-OtBu) showed a Ki of 2.1 µM.

Target: T2, Gastrin/cholecystokinin type B receptor (Rattus norvegicus, UniProt P30553)
T2 sequence (P30553 whole entry): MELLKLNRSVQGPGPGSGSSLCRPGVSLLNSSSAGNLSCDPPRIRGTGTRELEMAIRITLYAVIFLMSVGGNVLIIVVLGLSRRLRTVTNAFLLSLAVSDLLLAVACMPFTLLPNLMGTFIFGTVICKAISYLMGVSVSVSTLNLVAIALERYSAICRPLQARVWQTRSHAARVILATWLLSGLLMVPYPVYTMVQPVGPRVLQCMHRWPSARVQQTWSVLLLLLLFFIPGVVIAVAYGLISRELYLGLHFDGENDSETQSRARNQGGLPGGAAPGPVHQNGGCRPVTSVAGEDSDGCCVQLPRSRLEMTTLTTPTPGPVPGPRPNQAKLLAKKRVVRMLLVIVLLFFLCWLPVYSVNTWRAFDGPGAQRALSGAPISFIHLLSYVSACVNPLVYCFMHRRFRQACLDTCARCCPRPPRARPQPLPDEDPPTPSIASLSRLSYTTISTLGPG
Assay: Affinity of compound on binding of [3H]pCCK-8 to the cholecystokinin type B receptor in rat brain membrane
Format: cell membranes
Method in brief: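 Brain membranes (0.6 mg protein/mL; rat or guinea pig) incubated with 0.2 nM [3H]pCCK8 in 50 mM Tris-HCl pH 7.4, 5 mM MgCl2, 0.2 mg/mL bacitracin, 60 min at 25 °C. Filtered on BSA-precoated GF/B filters and counted. KI by Cheng-Prusoff; mean ± SEM of three experiments, each in triplicate.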

`CN(C)[C@@H](Cc1cccc2ccccc12)C(=O)N[C@@H](CC(=O)O)C(=O)N[C@H](C(=O)N[C@@H](Cc1c[nH]c2ccccc12)C(=O)OC(C)(C)C)c1ccccc1` gave a Ki of 0.051 µM.

Target: T1, Cholecystokinin receptor type A
Assay: Displacement of [3H]-pCCK-8 from cholecystokinin-A receptor in guinea pig pancreatic membrane
Format: cell membranes
Method in brief: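 Competition binding on guinea pig pancreatic membranes (0.2 mg protein/mL) using [3H]pCCK8 at 0.2 nM. Reaction stopped by filtration over BSA-precoated GF/B filters and counted. KI derived by Cheng-Prusoff.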

First: CCCC[C@H](NC(=O)[C@H](CC(=O)O)NC(=O)[C@@H](N)Cc1cccc2ccccc12)C(=O)N(C)[C@@H](Cc1c[nH]c2ccccc12)C(=O)OC(C)(C)C
Second: CCCC[C@H](NC(=O)[C@H](CC(=O)O)NC(=O)[C@@H](N)Cc1cccc2ccccc12)C(=O)N(C)[C@H](Cc1c[nH]c2ccccc12)C(=O)OC(C)(C)C
The Ki of the first is 5.2-fold lower: 1.2 µM for the first, 6.3 µM for the second.

Going from `CN(C)[C@@H](Cc1cccc2ccccc12)C(=O)N[C@@H](CC(=O)O)C(=O)N[C@H](C(=O)N[C@@H](Cc1c[nH]c2ccccc12)C(=O)OC(C)(C)C)C1CCCCC1` to `CC(C)(C)OC(=O)[C@H](Cc1c[nH]c2ccccc12)NC(=O)[C@@H](NC(=O)[C@H](CC(=O)O)NC(=O)[C@@H](N)Cc1cccc2ccccc12)C1CCCCC1` (H-[1Nal]D[Chg]W-OtBu), the Ki falls from 5.4 µM to 1.4 µM (3.9-fold). The second binds more tightly here.

`CN(C)[C@@H](Cc1cccc2ccccc12)C(=O)N[C@@H](CC(=O)O)C(=O)N[C@H](C(=O)N[C@@H](Cc1c[nH]c2ccccc12)C(=O)OC(C)(C)C)c1ccccc1` and `CC(C)(C)OC(=O)[C@H](Cc1c[nH]c2ccccc12)NC(=O)[C@@H](NC(=O)[C@H](CC(=O)O)NC(=O)[C@@H](N)Cc1cccc2ccccc12)c1ccccc1` (H-[1Nal]D[Phg]W-OtBu) are within 1.5-fold of each other in Ki: 1 µM for the first, 0.99 µM for the second.

Compared with `CCCC[C@H](NC(=O)[C@H](CC(=O)O)NC(=O)[C@H](Cc1cccc2ccccc12)N(C)C)C(=O)N(C)[C@@H](Cc1c[nH]c2ccccc12)C(=O)OC(C)(C)C`, `CCCC[C@H](NC(=O)[C@H](CC(=O)O)NC(=O)[C@H](Cc1cccc2ccccc12)NC)C(=O)N(C)[C@@H](Cc1c[nH]c2ccccc12)C(=O)OC(C)(C)C` (H-[NMe1Nal]D[Nle][NMeW]-OtBu) is 2.3-fold higher in Ki: 0.52 µM for the first, 1.2 µM for the second. The first binds more tightly here.

Going from `CCCC[C@H](NC(=O)[C@H](CC(=O)O)NC(=O)[C@@H](N)Cc1ccccc1)C(=O)N(C)[C@@H](Cc1c[nH]c2ccccc12)C(=O)OC(C)(C)C` (H-FD[Nle][NMeW]-OtBu) to `CCCC[C@H](NC(=O)[C@H](CC(=O)O)NC(=O)[C@@H](N)Cc1ccc2ccccc2c1)C(=O)N(C)[C@@H](Cc1c[nH]c2ccccc12)C(=O)OC(C)(C)C` (H-[2Nal]D[Nle][NMeW]-OtBu), the Ki falls from greater than 5 µM to 4.2 µM. The second binds more tightly here.

`CC(C)(C)OC(=O)[C@H](Cc1c[nH]c2ccccc12)NC(=O)[C@H](Cc1ccccc1)NC(=O)[C@H](CC(=O)O)NC(=O)[C@@H](N)Cc1cccc2ccccc12` (H-[1Nal]DFW-OtBu) and `CN(C(=O)[C@H](Cc1ccccc1)NC(=O)[C@H](CC(=O)O)NC(=O)[C@@H](N)Cc1cccc2ccccc12)[C@@H](Cc1c[nH]c2ccccc12)C(=O)OC(C)(C)C` (H-[1Nal]DF[NMeW]-OtBu) are within 1.5-fold of each other in Ki: 2.4 µM for the first, 3.5 µM for the second.

`CN(C(=O)[C@@H](NC(=O)[C@H](CC(=O)O)NC(=O)[C@@H](N)Cc1cccc2ccccc12)c1ccccc1)[C@@H](Cc1c[nH]c2ccccc12)C(=O)OC(C)(C)C` (H-[1Nal]D[Phg][NMeW]-OtBu) and `CCCC[C@H](NC(=O)[C@H](CC(=O)O)NC(=O)[C@@H](N)Cc1ccccc1)C(=O)N[C@H](Cc1c[nH]c2ccccc12)C(=O)OC(C)(C)C` (stereo in doubt; 13) are within 1.5-fold of each other in Ki: 0.83 µM for the first, 1.1 µM for the second.
